Active and inactive are the calls of the source. The rule behind the calls is not given here.
Assays:
[1] = target: Proteinase-activated receptor 2 (Homo sapiens) (UniProt P55085); experiment: Agonist activity at F2R-L1 receptor (unknown origin)
How it was run: (§1)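 PRESTO-Tango β-arrestin2 recruitment; HTLA cells (HEK-T stably expressing β-arrestin2-TEV and tTA-dependent luciferase) transfected by calcium phosphate with receptor-Tango construct, replated next day at 20,000 cells/well; compounds in HBSS/20 mM HEPES/0.3% BSA pH 7.4, 18–24 h; Bright-Glo luminescence after 15 min RT, read as RLU; ≥2-fold over basal scored active.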

[2] = target: D(4) dopamine receptor (Homo sapiens) (UniProt P21917); experiment: Agonist activity at DRD4 receptor (unknown origin); format: functional; how it was run: as §1
[3] = target: G-protein coupled receptor 15 (Homo sapiens) (UniProt P49685); experiment: Agonist activity at GPR15 receptor (unknown origin); format: functional; how it was run: as §1
[4] = target: Lutropin-choriogonadotropic hormone receptor (Homo sapiens) (UniProt P22888); experiment: Agonist activity at LHCGR (unknown origin); format: functional; how it was run: as §1
[5] = target: Cannabinoid receptor 2 (Homo sapiens) (UniProt P34972); experiment: Agonist activity at CNR2 receptor (unknown origin); format: functional; how it was run: as §1
[6] = target: Melanin-concentrating hormone receptor 2 (Homo sapiens) (UniProt Q969V1); experiment: Agonist activity at MCHR2 receptor (unknown orgini); format: functional; how it was run: as §1
[7] = target: Muscarinic acetylcholine receptor M2 (Homo sapiens) (UniProt P08172); experiment: Agonist activity at CHRM2 receptor (unknown origin); format: functional; how it was run: as §1
[8] = target: T1, Mas-related G-protein coupled receptor member X2 (Homo sapiens, UniProt Q96LB1); experiment: Agonist activity at N-terminal Flag-tagged human MRGPRX2 receptor expressed in tetracycline-induced FLP-IN/T-REX 293 cells assessed as increase in intracellular calcium release by FLIPR assay; format: functional, cell-based
T1 sequence (Q96LB1 whole entry): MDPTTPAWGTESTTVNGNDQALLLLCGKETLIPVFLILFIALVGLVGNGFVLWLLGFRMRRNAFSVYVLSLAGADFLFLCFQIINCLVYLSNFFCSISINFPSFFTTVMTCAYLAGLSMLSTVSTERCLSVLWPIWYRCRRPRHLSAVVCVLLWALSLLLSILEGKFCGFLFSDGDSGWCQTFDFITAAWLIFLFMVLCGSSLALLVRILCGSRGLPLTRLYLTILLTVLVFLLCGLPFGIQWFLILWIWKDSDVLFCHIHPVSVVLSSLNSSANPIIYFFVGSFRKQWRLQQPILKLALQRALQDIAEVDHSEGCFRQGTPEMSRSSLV

[9] = target: Alpha-1D adrenergic receptor (Homo sapiens) (UniProt P25100); experiment: Agonist activity at ADRA1D receptor (unknown origin); format: functional; how it was run: as §1
[10] = target: T1, Mas-related G-protein coupled receptor member X2; experiment: Agonist activity at MRGPRX2 (unknown origin) expressed in HTLA cells assessed as induction of beta-arrestin 2 recruitment incubated for 18 to 24 hrs by PRESTO-Tango assay; format: functional, cell-based
[11] = target: Glucose-dependent insulinotropic receptor (Homo sapiens) (UniProt Q8TDV5); experiment: Agonist activity at GPR119 receptor (unknown origin); format: functional; how it was run: as §1
[12] = target: Type-1 angiotensin II receptor (Homo sapiens) (UniProt P30556); experiment: Agonist activity at AGTR1 receptor (unknown origin); format: functional; how it was run: as §1
[13] = target: T2, Mas-related G-protein coupled receptor member X2 (Homo sapiens) (UniProt Q96LB1); experiment: Agonist activity at MRGPRX2 receptor in human LAD2 cells assessed as increase in degranulation incubated for 30 mins by beta-hexosaminidase assay; format: functional, cell-based; details: filed as agonist
T2 sequence (whole entry): T1 sequence (Q96LB1 whole entry)
How it was run: (§2)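 β-Hexosaminidase release: LAD2 cells in fresh medium 18 h, washed in Tyrode's buffer pH 7.4, 10,000 cells/well; drug (single concentration or 8-point curve) added in triplicate, 30 min 37°C; supernatant and Triton X-100 lysate each reacted with NAG in citrate pH 4.5 for 90 min 37°C, stopped with carbonate pH 10, A405; % release = released/total ×100, minus vehicle.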

[14] = target: Prosaposin receptor GPR37 (Homo sapiens) (UniProt O15354); experiment: Agonist activity at GPR37 receptor (unknown origin); format: functional; how it was run: as §1
[15] = target: Alpha-2C adrenergic receptor (Homo sapiens) (UniProt P18825); experiment: Agonist activity at ADRA2C receptor (unknown origin); how it was run: as §1
[16] = target: 5-hydroxytryptamine receptor 1A (Homo sapiens) (UniProt P08908); experiment: Agonist activity at HTR1A receptor (unknown origin); format: functional; how it was run: as §1
[17] = target: Beta-3 adrenergic receptor (Homo sapiens) (UniProt P13945); experiment: Agonist activity at ADRB3 receptor (unknown origin); format: functional; how it was run: as §1
[18] = target: 5-hydroxytryptamine receptor 2A (Homo sapiens) (UniProt P28223); experiment: Agonist activity at HTR2 receptor (unknown origin); format: functional; how it was run: as §1
[19] = target: Gastrin-releasing peptide receptor (Homo sapiens) (UniProt P30550); experiment: Agonist activity at GRPR (unknown origin); format: functional; how it was run: as §1
[20] = target: Glucagon-like peptide 1 receptor (Homo sapiens) (UniProt P43220); experiment: Agonist activity at GLP1R (unknown origin); format: functional; how it was run: as §1
[21] = target: Alpha-1B adrenergic receptor (Homo sapiens) (UniProt P35368); experiment: Agonist activity at ADRA1B receptor (unknown origin); format: functional; how it was run: as §1
[22] = target: Alpha-1A adrenergic receptor (Homo sapiens) (UniProt P35348); experiment: Agonist activity at ADRA1A receptor (unknown origin); format: functional; how it was run: as §1
[23] = target: Pituitary adenylate cyclase-activating polypeptide type I receptor (Homo sapiens) (UniProt P41586); experiment: Agonist activity at ADCYAP1 receptor (unknown origin); how it was run: as §1
[24] = target: Beta-1 adrenergic receptor (Homo sapiens) (UniProt P08588); experiment: Agonist activity at ADRB1 receptor (unknown origin); format: functional; how it was run: as §1
[25] = target: T2, Mas-related G-protein coupled receptor member X2 (Homo sapiens); experiment: Agonist activity at N-terminal Flag-tagged human MRGPRX2 receptor expressed in tetracycline-induced FLP-IN/T-REX 293 cells assessed as increase in intracellular calcium release <100 uM by FLIPR assay; format: functional, cell-based; details: filed as agonist
How it was run: (§3)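 FLIPR calcium: FLP-IN/T-REX HEK-293-T stable line with N-terminal FLAG codon-optimized receptor, induced 24 h with 1 μg/mL tetracycline in 1% dialyzed FBS (uninduced cells as control); FLIPR calcium dye plus 2.5 mM probenecid 1 h 37°C; 10 s baseline, then drug in HBSS/20 mM HEPES/probenecid pH 7.4, 16-point curve 10 μM to 0.003 nM; fluorescence 120 s; fold over basal, n=3 triplicate.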

[26] = target: T2, Mas-related G-protein coupled receptor member X2 (Homo sapiens); experiment: Agonist activity at MRGPRX2 (unknown origin) expressed in HTLA cells assessed as induction of beta-arrestin 2 recruitment <100 uM incubated for 18 to 24 hrs by PRESTO-Tango assay; format: functional, cell-based; details: filed as agonist, time 18-24 hrs
How it was run: (§4)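 β-arrestin2 recruitment by PRESTO-Tango: HTLA cells transiently transfected (calcium phosphate) with codon-optimized MRGPRX2-Tango (WT or point mutant) or MRGPRB2-Tango, plated next day 20,000 cells/well on poly-L-lysine; drug in HBSS/20 mM HEPES/0.3% BSA pH 7.4 for 18–24 h; Bright-Glo luminescence (RLU); curves n=3 in triplicate, mutants n=4 in triplicate.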

[27] = target: T2, Mas-related G-protein coupled receptor member X2 (Homo sapiens); experiment: Agonist activity at N-terminal Flag-tagged human MRGPRX2 receptor expressed in tetracycline-induced HEK-T cells assessed as increase in intracellular calcium release by FLIPR assay; format: functional, cell-based; details: HEK-T cell, filed as agonist; how it was run: as §3
HTLA [28] = experiment: Agonist activity at MRGPRX2 E164D mutant (unknown origin) expressed in HTLA cells assessed as induction of beta-arrestin 2 recruitment incubated for 18 to 24 hrs by PRESTO-Tango assay; format: cell-based; details: Homo sapiens, filed as agonist, time 18-24 hrs; how it was run: as §4
[29] = target: T2, Mas-related G-protein coupled receptor member X2 (Homo sapiens); experiment: Agonist activity at N-terminal Flag-tagged human MRGPRX2 receptor expressed in HEK-T cells assessed as increase in intracellular calcium release by FLIPR assay; format: functional, cell-based; details: HEK-T cell; how it was run: as §3
HTLA [30] = experiment: Agonist activity at MRGPRX2 D184E mutant (unknown origin) expressed in HTLA cells assessed as induction of beta-arrestin 2 recruitment incubated for 18 to 24 hrs by PRESTO-Tango assay; format: cell-based; details: Homo sapiens, time 18-24 hrs; how it was run: as §4
[31] = target: T2, Mas-related G-protein coupled receptor member X2 (Homo sapiens); experiment: Agonist activity at MRGPRX2 receptor in human LAD2 cells assessed as increase in degranulation incubated for 30 mins in presence of naloxone by beta-hexosaminidase assay; format: functional, cell-based; how it was run: as §2
[32] = target: T2, Mas-related G-protein coupled receptor member X2 (Homo sapiens); experiment: Agonist activity at MRGPRX2 receptor in human LAD2 cells transfected with MRGPRX2 siRNA assessed as increase in degranulation incubated for 30 mins by beta-hexosaminidase assay; format: functional, cell-based
How it was run: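 LAD2 cells (1.2 million/well) transfected with 25 nM MRGPRX2 siRNA pool or non-targeting pool, 72 h; 200,000 cells taken for β-hexosaminidase assay with EC80 concentration of agonist, 30 min 37°C; knockdown checked by qRT-PCR on 1 million cells; fold change % degranulation versus DMSO; two-way ANOVA with Sidak test.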

[33] = target: T2, Mas-related G-protein coupled receptor member X2 (Homo sapiens); experiment: Agonist activity at MRGPRX2 receptor in human LAD2 cells assessed as increase in intracellular calcium release by FLIPR assay; format: functional, cell-based; details: filed as agonist
How it was run: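 LAD2 human mast cells seeded 50,000/well in Tyrode's buffer with calcium dye, 1 h before drug; 10 s baseline, drug added, fluorescence followed 120 s; expressed as fold calcium release over baseline; n=3 in triplicate.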

Sequence of Proteinase-activated receptor 2 (Homo sapiens) (P55085 whole entry): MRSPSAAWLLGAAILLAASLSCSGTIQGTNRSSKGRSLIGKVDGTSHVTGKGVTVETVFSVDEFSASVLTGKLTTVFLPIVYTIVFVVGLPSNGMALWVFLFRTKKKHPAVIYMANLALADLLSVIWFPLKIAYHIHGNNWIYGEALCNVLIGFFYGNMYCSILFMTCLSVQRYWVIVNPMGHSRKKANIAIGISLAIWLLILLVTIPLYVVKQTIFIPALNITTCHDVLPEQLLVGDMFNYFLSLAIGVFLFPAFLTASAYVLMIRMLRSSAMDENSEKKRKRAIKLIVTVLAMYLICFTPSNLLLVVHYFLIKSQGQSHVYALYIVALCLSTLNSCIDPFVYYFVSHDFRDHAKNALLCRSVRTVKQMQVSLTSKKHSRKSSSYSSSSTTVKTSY
Sequence of Prosaposin receptor GPR37 (Homo sapiens) (O15354 whole entry): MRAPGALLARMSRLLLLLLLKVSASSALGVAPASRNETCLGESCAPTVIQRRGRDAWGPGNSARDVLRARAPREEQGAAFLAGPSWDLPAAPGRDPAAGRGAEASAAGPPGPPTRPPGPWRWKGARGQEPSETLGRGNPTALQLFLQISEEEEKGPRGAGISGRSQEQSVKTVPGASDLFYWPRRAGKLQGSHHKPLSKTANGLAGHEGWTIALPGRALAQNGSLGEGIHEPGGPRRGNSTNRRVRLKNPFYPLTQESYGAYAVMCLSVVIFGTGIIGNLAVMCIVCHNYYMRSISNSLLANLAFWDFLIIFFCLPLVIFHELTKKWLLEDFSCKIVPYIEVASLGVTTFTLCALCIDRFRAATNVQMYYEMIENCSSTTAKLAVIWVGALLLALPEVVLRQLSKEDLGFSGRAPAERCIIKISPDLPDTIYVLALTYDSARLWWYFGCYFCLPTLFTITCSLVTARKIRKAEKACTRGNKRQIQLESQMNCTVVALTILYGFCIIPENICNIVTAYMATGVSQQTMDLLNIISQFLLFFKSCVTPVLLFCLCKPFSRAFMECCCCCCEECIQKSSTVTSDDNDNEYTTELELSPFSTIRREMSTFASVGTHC
Sequence of 5-hydroxytryptamine receptor 1A (Homo sapiens) (P08908 whole entry): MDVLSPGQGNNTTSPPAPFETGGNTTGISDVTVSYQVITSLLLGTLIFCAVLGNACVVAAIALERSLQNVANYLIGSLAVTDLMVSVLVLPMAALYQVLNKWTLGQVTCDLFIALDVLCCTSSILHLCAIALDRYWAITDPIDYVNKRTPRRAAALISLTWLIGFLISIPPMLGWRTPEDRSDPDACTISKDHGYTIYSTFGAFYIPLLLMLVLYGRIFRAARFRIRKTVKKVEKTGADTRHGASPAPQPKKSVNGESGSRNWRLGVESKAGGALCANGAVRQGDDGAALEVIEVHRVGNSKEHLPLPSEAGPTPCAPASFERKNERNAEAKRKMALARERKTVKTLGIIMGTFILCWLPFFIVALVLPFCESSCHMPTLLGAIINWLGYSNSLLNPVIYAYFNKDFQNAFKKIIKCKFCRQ
Sequence of D(4) dopamine receptor (Homo sapiens) (P21917 whole entry): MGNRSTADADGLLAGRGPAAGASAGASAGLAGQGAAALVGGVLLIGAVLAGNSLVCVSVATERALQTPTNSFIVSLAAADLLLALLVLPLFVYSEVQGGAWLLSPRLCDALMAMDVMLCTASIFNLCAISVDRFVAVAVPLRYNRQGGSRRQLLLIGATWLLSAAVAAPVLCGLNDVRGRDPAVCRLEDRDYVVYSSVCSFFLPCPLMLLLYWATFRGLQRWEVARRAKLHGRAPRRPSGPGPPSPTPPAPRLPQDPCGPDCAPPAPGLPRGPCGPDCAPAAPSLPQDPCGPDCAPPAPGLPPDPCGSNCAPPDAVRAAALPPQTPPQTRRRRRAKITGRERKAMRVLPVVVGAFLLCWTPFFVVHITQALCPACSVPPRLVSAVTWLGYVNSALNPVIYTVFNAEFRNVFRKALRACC
Sequence of Gastrin-releasing peptide receptor (Homo sapiens) (P30550 whole entry, looked up): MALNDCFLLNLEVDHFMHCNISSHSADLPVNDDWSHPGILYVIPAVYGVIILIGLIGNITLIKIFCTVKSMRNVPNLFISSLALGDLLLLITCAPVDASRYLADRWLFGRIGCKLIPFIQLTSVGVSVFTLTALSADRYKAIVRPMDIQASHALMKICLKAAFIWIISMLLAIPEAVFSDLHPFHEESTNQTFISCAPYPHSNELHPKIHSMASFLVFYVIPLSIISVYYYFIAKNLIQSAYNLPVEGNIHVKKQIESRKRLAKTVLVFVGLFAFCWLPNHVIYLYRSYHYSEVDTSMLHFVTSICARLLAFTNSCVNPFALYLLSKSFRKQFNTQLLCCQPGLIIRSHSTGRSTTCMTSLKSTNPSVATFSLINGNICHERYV
Sequence of Cannabinoid receptor 2 (Homo sapiens) (P34972 whole entry): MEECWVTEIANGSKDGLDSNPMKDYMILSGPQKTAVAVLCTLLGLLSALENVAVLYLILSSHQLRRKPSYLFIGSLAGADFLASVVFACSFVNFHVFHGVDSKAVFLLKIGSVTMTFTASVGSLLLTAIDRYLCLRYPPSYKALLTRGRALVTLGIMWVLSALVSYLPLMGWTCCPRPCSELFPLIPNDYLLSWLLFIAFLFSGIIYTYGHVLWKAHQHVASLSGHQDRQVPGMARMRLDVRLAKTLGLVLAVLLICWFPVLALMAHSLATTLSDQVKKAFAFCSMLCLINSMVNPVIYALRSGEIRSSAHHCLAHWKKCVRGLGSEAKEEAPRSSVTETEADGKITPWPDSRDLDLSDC
Sequence of Type-1 angiotensin II receptor (Homo sapiens) (P30556 whole entry): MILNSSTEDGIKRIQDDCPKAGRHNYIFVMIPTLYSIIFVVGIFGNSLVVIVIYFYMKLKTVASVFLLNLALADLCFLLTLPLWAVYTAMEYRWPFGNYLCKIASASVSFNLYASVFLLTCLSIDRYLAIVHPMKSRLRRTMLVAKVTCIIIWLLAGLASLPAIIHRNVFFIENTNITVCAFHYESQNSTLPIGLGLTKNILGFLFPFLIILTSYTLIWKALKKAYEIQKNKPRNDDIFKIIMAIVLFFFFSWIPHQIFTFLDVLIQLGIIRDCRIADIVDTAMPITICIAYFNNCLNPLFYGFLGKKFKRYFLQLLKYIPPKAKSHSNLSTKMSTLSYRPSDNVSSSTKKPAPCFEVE
Sequence of Melanin-concentrating hormone receptor 2 (Homo sapiens) (Q969V1 whole entry): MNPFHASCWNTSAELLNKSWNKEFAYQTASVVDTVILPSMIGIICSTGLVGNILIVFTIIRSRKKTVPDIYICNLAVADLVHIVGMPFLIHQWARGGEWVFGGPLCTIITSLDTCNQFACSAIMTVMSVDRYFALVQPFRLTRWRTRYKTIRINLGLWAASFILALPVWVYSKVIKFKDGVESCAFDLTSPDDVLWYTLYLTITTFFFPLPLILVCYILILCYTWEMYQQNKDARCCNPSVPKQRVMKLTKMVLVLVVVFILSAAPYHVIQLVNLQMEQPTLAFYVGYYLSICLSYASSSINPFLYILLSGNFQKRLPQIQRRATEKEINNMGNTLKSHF
Sequence of G-protein coupled receptor 15 (Homo sapiens) (P49685 whole entry): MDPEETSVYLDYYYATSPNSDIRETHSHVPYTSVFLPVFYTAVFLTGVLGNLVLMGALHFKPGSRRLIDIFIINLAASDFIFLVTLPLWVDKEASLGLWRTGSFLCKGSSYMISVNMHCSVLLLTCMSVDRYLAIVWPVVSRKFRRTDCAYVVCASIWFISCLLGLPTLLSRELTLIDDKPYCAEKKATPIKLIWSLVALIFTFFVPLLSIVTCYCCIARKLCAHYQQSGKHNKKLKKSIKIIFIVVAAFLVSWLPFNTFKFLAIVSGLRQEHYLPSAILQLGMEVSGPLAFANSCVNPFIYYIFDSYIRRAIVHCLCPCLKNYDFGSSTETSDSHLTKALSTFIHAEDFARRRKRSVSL
Sequence of Muscarinic acetylcholine receptor M2 (Homo sapiens) (P08172 whole entry): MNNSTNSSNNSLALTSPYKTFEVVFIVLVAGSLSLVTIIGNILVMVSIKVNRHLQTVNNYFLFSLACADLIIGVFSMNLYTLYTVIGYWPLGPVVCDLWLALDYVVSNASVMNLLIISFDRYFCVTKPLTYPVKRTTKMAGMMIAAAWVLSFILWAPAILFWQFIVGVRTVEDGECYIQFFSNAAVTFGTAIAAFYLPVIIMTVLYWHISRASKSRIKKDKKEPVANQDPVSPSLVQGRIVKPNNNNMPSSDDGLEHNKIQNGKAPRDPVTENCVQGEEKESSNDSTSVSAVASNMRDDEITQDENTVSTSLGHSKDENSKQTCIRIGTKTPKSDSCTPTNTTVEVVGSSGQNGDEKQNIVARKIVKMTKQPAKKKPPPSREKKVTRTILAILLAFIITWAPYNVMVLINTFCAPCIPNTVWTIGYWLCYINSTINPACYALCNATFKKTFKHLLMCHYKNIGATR
Sequence of 5-hydroxytryptamine receptor 2A (Homo sapiens) (P28223 whole entry): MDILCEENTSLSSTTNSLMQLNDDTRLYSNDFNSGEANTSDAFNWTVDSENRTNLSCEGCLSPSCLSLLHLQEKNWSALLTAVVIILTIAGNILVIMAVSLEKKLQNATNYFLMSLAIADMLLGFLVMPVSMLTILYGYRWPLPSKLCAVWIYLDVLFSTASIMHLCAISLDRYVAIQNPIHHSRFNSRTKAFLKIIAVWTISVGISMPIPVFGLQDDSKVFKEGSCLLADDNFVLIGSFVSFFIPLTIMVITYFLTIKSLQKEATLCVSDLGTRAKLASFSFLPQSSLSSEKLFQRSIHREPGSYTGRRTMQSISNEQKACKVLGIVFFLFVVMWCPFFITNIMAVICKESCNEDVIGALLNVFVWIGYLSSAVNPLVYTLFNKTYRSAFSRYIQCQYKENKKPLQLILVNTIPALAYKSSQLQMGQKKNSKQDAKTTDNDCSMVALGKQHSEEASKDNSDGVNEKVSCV
Sequence of Glucose-dependent insulinotropic receptor (Homo sapiens) (Q8TDV5 whole entry): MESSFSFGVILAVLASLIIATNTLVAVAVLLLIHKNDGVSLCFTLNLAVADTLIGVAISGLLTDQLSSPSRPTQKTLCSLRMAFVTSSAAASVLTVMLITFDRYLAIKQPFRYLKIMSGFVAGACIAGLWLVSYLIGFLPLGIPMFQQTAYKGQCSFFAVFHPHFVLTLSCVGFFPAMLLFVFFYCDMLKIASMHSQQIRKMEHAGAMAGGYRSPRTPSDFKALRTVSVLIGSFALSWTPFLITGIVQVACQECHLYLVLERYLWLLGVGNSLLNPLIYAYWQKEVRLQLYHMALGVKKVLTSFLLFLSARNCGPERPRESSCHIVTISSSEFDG

## CN(C)[C@@H]1CCN(c2cc(-c3ccccc3)nc3ccnn23)C1 [(R)-ZINC-3573]
[1]
  Activity: inactive
[2]
  Activity: inactive
[3]
  Activity: inactive
[4]
  Activity: inactive
[5]
  Activity: inactive
[6]
  Activity: inactive
[7]
  Activity: inactive
[8]; read-out: EC50
  EC50: 1 µM
[9]
  Activity: inactive
[10]; read-out: EC50
  EC50: 0.74 µM
[11]
  Activity: inactive
[12]
  Activity: inactive
[13]
  Activity: Active
[14]
  Activity: inactive
[15]
  Activity: inactive
[16]
  Activity: inactive
[17]
  Activity: inactive
[18]
  Activity: inactive
[19]
  Activity: inactive
[20]
  Activity: inactive
[21]
  Activity: inactive
[22]
  Activity: inactive
[23]
  Activity: inactive
[24]
  Activity: inactive

## CN(C)[C@H]1CCN(c2cc(-c3ccccc3)nc3ccnn23)C1 [(S)-ZINC-3573]
[1]
  Activity: inactive
[2]
  Activity: inactive
[3]
  Activity: inactive
[4]
  Activity: inactive
[5]
  Activity: inactive
[6]
  Activity: inactive
[7]
  Activity: inactive
[25]
  Activity: Active
[9]
  Activity: inactive
[10]; read-out: EC50
  EC50: > 100 µM
[11]
  Activity: inactive
[12]
  Activity: inactive
[14]
  Activity: inactive
[15]
  Activity: inactive
[16]
  Activity: inactive
[17]
  Activity: inactive
[18]
  Activity: inactive
[19]
  Activity: inactive
[20]
  Activity: inactive
[26]
  Activity: Active
[21]
  Activity: inactive
[22]
  Activity: inactive
[23]
  Activity: inactive
[24]
  Activity: inactive

## CN1CC[C@@]23CCCC[C@@H]2[C@@H]1Cc1ccc(O)cc13 [DEXTRORPHAN]
[27]
  Activity: Active
HTLA [28]
  Activity: Active
[8]; read-out: EC50
  EC50: 6 µM
[8]; read-out: pEC50 (converted)
  EC50: 3.89 µM
[10]; read-out: EC50
  EC50: 4.3 µM
[10]; read-out: pEC50 (converted)
  EC50: 4.17 µM
[29]
  Activity: inactive
HTLA [30]
  Activity: inactive

## CN1CC[C@]23c4c5ccc(O)c4O[C@H]2[C@@H](O)C=C[C@H]3[C@H]1C5 [MORPHINE]
[31]
  Activity: inactive
HTLA [28]
  Activity: Active
[8]; read-out: EC50
  EC50: 7 µM
[32]
  Activity: inactive
[10]; read-out: EC50
  EC50: 6.4 µM
[10]; read-out: pEC50 (converted)
  EC50: 6.17 µM
[13]
  Activity: Active
HTLA [30]
  Activity: inactive
[33]
  Activity: Active

Reference: ChEMBL document CHEMBL5661985, “In silico design of novel probes for the atypical opioid receptor MRGPRX2” (Nat Chem Biol, 2017)
